Assay outcomes as filed in PubChem.
RGS4 inh: RGS4 inhibitors, primary screen, cell-based, HEK293 M3R inducible RGS4, calcium flux | Regulator of G-protein signaling 4 (Homo sapiens), P49798 | Fluo-4 calcium flux; active compounds read high; triggered by carbachol at its EC20 | B-score at 10 µM | 0.45% of 310,000 active;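 active means B-score, a plate-corrected calcium signal, over three deviations above library mean, with baseline fluorescence within five deviations of library mean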;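 further: RGS4 expression induced by doxycycline in cells with stable M3 receptor; B-score is computed from the integrated fluorescence ratio over baseline after carbachol; higher B-score means a larger calcium signal and so more RGS4 inhibition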
Target sequence (P49798 whole entry, looked up): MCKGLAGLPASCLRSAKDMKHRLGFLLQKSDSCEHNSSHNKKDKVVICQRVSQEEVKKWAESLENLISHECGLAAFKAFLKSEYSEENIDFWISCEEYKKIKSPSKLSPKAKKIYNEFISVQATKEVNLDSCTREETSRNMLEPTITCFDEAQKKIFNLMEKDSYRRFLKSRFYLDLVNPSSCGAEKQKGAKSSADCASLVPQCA
MrgX1 agonist: agonists of human MrgX1 receptor, primary screen, HEK293 cells, Fluo-4 calcium flux; B-score at 10 µM; 0.44% of 310,000 active; Fluo-4 calcium fluorescence, agonist mode; active compounds read high; AID 588627, 2011;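 active means calcium response B-score plate-corrected fluorescence ratio at least 3 library SD, with starting fluorescence B-score inside 5 SD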
Target sequence (Q96LB2 whole entry, looked up): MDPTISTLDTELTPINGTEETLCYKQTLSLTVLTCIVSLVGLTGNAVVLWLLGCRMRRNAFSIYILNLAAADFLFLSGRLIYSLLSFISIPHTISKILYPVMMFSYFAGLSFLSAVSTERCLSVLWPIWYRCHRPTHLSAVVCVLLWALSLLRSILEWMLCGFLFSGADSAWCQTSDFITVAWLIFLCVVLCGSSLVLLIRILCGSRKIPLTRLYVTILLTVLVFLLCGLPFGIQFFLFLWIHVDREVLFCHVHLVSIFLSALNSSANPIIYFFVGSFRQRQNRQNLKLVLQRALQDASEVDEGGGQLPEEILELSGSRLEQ
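System – MrgX1-expressing HEK293 cells · Incubation – cells plated overnight, dye loaded 0.5 h 37 °C, 0.5 h room temperature · Technique – kinetic Fluo-4 NW fluorescence of intracellular calcium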
MrgX1 PAM: positive allosteric modulators of MrgX1, primary screen, HEK293 cells, Fluo-4 calcium flux. B-score at 10 µM. Mas-related G-protein coupled receptor member X1 (Homo sapiens), Q96LB2. FDSS; active compounds read high. 0.63% of 310,000 active. AID 588675, 2011;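 active means plate-corrected calcium response at least 3 library SD above typical, normal starting fluorescence, not activating the receptor alone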;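 further: compound read alongside a low EC10 to EC30 dose of BAM8-22 agonist; peak minus trough fluorescence over baseline measured at the second addition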
MrgX1 antag: antagonists of human MrgX1 receptor, primary screen, HEK293 cells, Fluo-4 calcium flux; B-score at 10 µM; Mas-related G-protein coupled receptor member X1 (Homo sapiens), Q96LB2; AID 588676, 2011; BAM8-22 antagonism; active compounds read low; 1.3% of 310,000 active;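 active means calcium-response B-score plate-corrected more than 3 library SD below zero, starting fluorescence within 5 deviations, no agonist response on first addition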;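 further: peak minus trough fluorescence over baseline after final BAM8-22 challenge near maximal dose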
RGS4 act: RGS4 potentiators or activators, primary screen, cell-based, HEK293 M3R inducible RGS4, calcium flux; carbachol calcium flux Fluo4; active compounds read low; B-score at 10 µM; 0.92% of 310,000 active;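 active means B-score of the integrated calcium signal more than 4 SD below the library mean, with starting fluorescence not abnormally high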;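 further: negative B-score means reduced calcium response which marks RGS4 activation or potentiation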
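Assay system: HEK293 FlpIn-TREx cells, stable M3R, doxycycline-inducible RGS4 / Probe or stimulus: carbachol, ECmax concentration / Times: overnight RGS4 induction, 30 min dye load 37 °C, 20 min compound RT / Signal: kinetic calcium fluorescence imaging with Fluo4-AM dye, 2 µM / Measure: Agonist-evoked peak-minus-minimum fluorescence over baseline, integrated ratio, B score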
RGS4 inh valid: enhanced carbachol calcium response, M3R/RGS4 cells, RGS4 inhibitor project, cell-based, validation screen, HEK293 M3R/RGS4, calcium flux | shares compounds with RGS4 inh | carbachol calcium Fluo-4 fluorescence; carbachol added at its EC20; 0 = buffer wells, 100 = carbachol control | calcium response, % at 10 µM | 65% of 1,700 active;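 active means duplicate-averaged calcium response above the buffer-only control mean plus 5 SD of those controls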;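 further: integrated fluorescence ratio F max minus min over baseline F0; higher response in RGS4-induced cells means RGS4 inhibition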
M3R Ca ctr: carbachol calcium response in non-induced M3R cells, confirmation, counter-screen for RGS4 inhibitor project, cell-based, HEK293 M3R. shares compounds with RGS4 inh. carbachol calcium Fluo-4; submaximal (EC20) carbachol stimulus; buffer wells 0%, carbachol control wells 100%. activity (percent), % at 10 µM. 20% of 1,900 active; call rule not given here;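 further: RGS4 induction absent so cells express M3R without RGS4; higher means more calcium signal and flags a non-specific hit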
M3R basal Ca ctr: second RGS4 inhibitor counter-screen in uninduced cells lacking carbachol | shares compounds with RGS4 inh | HEK293 M3R/RGS4 non-induced, Fluo-4 calcium, no carbachol; normalised: buffer wells 0%, carbachol wells 100% | calcium response (agonist-mode artifact), % at 10 µM | 22% of 1,900 active | AID 493001;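 active means duplicate-averaged calcium rise in uninduced cells above buffer wells' mean plus 5 SD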
Numbers stand for hits; - = inactive; . = not tested or not shown. The list is not random: actives were taken first. Their share in the collection is about 3.5%.

SMILES	RGS4 inh	MrgX1 agonist	MrgX1 PAM	MrgX1 antag	RGS4 act	RGS4 inh valid	M3R Ca ctr	M3R basal Ca ctr
CC(=O)Nc1ccc(-c2nnc(SCC(=O)Nc3ccc4c(c3)oc3ccccc34)n2C)cc1	-	-	-	-	-	.	-	16%
O=C(O)CCCN1C(=O)/C(=C/c2ccc(-c3nc4ccccc4s3)o2)SC1=S	22	-	-	-	-9.2	8.0%	-	389%
O=C1Nc2ccc(S(=O)(=O)N3CCCC3C(=O)O)c3cccc1c23 (stereo unspecified)	5.5	-	-	-	-	-	-	-
COc1ccc(C2(C(=O)NCCCN(C)C)CCOCC2)cc1	-	-	-	-	-	.	.	.
Cn1c(=O)c2c(nc(CN3CCN(C(=O)c4ccco4)CC3)n2CCCc2ccccc2)n(C)c1=O	-	-	-	-	-	.	.	.
COc1ccc(C2=C/C(=C/c3cccnc3)C(=O)O2)cc1OC	-	-	-	-	-	.	.	.
Cc1ccc(/C=N/N2CCN(Cc3ccc(C)cc3)CC2)cc1	-	-	-	-	-	-	-	-
O=S(=O)(Nc1ccc(C(F)(F)F)cn1)c1ccccc1	-	-	-	-	-	.	.	.
O=C(NC1=C(Nc2ccc(Cl)cc2)C(=O)c2ccccc2C1=O)c1ccccc1	-	-	-	-	-	.	.	.
O=C(/C=C/c1ccccc1)/C=C/c1ccccc1	6.3	-	-	-	-	27%	38%	-
Cc1ccc(C2C(C#N)=C3N=C(N)c4ccccc4N3C3=C2C(=O)CCC3)cc1 (stereo unspecified)	-	-	-	-	-	.	-	-
NC(=O)c1ccccc1NC(=O)CC12CC3CC(CC(Br)(C3)C1)C2	-	-	-	-	-	.	.	.
CCn1c(CNC(=O)C2CCCCC2)cc2cc(C)ccc21	-	-	-	-	-	.	.	.
Cc1ccc(-n2nc(C)c3c2OC(N)=C(C#N)C3c2ccncc2)cc1 (stereo unspecified)	-	-	-	-	-	.	.	.
Cc1cc(C)c(NC(=O)CSc2nc3c(c(=O)n2C)SC(C)C3)c(C)c1 (stereo unspecified)	-	-	-	-	-	.	.	.
CCOC(=O)c1cnn(-c2ccccc2)c1-n1cccc1C(=O)C(=O)Nc1ccccc1	-	-	-	-	-	.	.	.
COC1(OC)N=C(NC(=O)Nc2ccccc2)C2(C#N)C(c3ccccc3)C12C#N (stereo unspecified)	-	-	-	-	-	.	.	.
Cc1c(NC(=O)/C=C/c2ccc(S(=O)(=O)N3CCOCC3)cc2)c(=O)n(-c2ccccc2)n1C	-	-	-	-	-	.	.	.
O=C(CS(=O)(=O)c1c[nH]c2ccccc12)N1CCCCCC1	-	-	-	-	-	.	.	.
Cc1ccc(NC(=O)c2c(C)nc(Nc3nc4ccccc4o3)nc2C)cc1	-	-	-	-	-	.	-	-
CCOC(=O)C1CCCN(C(=O)c2ccc(C)c(NC(=O)C3=C(C)OCCS3)c2)C1 (stereo unspecified)	-	-	-	-	-	.	.	.
Cc1cc2nc(CS)[nH]c2cc1C	5.9	-	-	-	-	28%	-	-
O=C(NC1CCCCC1)C(c1cccnc1)N(C(=O)c1ccc(Cl)nc1)C1CCCCC1 (stereo unspecified)	-	-	-	-	-	.	.	.
N#Cc1ccc(Cl)cc1NC(=O)CSc1nc2nc(-c3cccs3)cc(C(F)(F)F)c2c(=O)[nH]1	-	-	-	-	-	.	.	.
c1ccc(Nc2nc(N3CCCCC3)nc(N3CCNCC3)n2)cc1	-	-	-	-	-	-	-	16%
SMILES	RGS4 inh	MrgX1 agonist	MrgX1 PAM	MrgX1 antag	RGS4 act	RGS4 inh valid	M3R Ca ctr	M3R basal Ca ctr
Cc1ccc2nc(-c3ccc(N)cc3)sc2c1	5.6	-	-	-	-	16%	-	-
Cc1ccc(OCC(=O)N/N=C/c2cn(C)c3ccccc23)cc1	-	-	-	-	-	.	-	-
CCCCC(=O)Nc1nnc(-c2ccco2)o1	-	-	-	-	-	.	.	.
Oc1ccc(Br)cc1Cn1nnc2ccccc21	-	-	-	-	-	.	.	.
Nc1ccc2nc(-c3ccccc3)sc2c1	-	-	-	-	-	.	.	.
CC1CCN(c2c(NCC3CCC(C(=O)NCCc4ccccc4)CC3)c(=O)c2=O)CC1 (stereo unspecified)	-	-	-	-	-	.	-	-
Cc1cc(C(=O)CN2C(=O)NC(C)(c3cccc(Br)c3)C2=O)c(C)n1Cc1ccco1 (stereo unspecified)	-	-	-	-	-	.	.	.
CCCN1C(=O)/C(=C/c2nc3ccccc3c(=O)[nH]2)c2cc(C)ccc21	9.5	-	-	-	-	26%	58%	-
O=C1NN(c2cccc(Br)c2)C(=O)/C1=C\c1ccccc1	18	-	-	-	-	16%	32%	14%
COC(=O)c1sccc1-c1ccc(/C=N/OC(=O)c2cccs2)o1	-	-	-	-	-	.	.	.
Cc1c(C(=O)OCC(C)(C)CN(C)C)oc2ccccc12	-	-	-	-	-	.	.	.
O=C(O)c1ccc2c(c1)C(=O)N(c1cccc(C(=O)/C=C/c3ccccc3)c1)C2=O	15	-	-	-	-	68%	-	-
Cc1cc(N2CCOCC2)n2ncc(-c3ccc(Cl)cc3)c2n1	-	-	-	-	-	-	-	-
CCOc1ccc(N(CC(=O)NCc2ccco2)C(=O)CCC(=O)Nc2nccs2)cc1	-	-	-	-	-	.	.	.
O=[N+]([O-])c1ccc(-c2nn(-c3ccccc3)cc2/C=N/n2c(-c3ccncc3)n[nH]c2=S)cc1	-	-	-	-	-	-	-	-
